The record followed here is ChEMBL document CHEMBL4359814, “A Potent Isoprenylcysteine Carboxylmethyltransferase (ICMT) Inhibitor Improves Survival in Ras-Driven Acute Myeloid Leukemia” (J Med Chem, 2019).

Molecules are shown by their SMILES. The source made the active and inactive calls. The rule behind the calls is not given here.

In data set [1] the target is T1, Protein farnesyltransferase (Homo sapiens) (UniProt P49354+P49356). Briefly: Inhibition of FTase in human PC3 cells assessed as reduction in HDJ2 farnesylation at 10 uM measured after 24 hrs by Western blot analysis. In kind it is cell-based. For orientation: In western blotting, separated proteins are transferred to a membrane and probed.
The species named for data set [2] is Homo sapiens. The experiment in a line: Inhibition of GGTase in human PC3 cells assessed as reduction in Rap1A geranylgeranylation at 10 uM measured after 24 hrs by Western blot analysis. In kind it is cell-based.
The target in the next data set is T2, CAAX prenyl protease 2 (Homo sapiens, UniProt Q9Y256).
T2 sequence (Q9Y256 whole entry): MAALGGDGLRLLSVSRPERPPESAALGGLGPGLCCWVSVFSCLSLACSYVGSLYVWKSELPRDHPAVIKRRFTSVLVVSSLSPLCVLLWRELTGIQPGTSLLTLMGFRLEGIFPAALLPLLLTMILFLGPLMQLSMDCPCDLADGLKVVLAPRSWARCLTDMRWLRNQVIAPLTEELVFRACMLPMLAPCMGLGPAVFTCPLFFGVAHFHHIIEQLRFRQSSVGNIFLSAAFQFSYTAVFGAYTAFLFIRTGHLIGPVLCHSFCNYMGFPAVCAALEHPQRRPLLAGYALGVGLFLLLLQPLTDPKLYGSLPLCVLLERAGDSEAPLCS
The experiment in a line: Inhibition of Rce1 in human PC3 cells at 10 uM using KSKTKC(f)VI as substrate measured after 24 hrs by LC-MS/MS analysis. It counts as cell-based. The method, boiled down: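 PC-3 cells were incubated ±10 μM compound for 24 h and homogenised in 100 mM HEPES pH 7.5, 5 mM MgCl2, 0.5% NP-40. Homogenate, 0.2 mg, was reacted with 250 μM KSKTKC(f)VI for 60 min at 37 °C. Reactions were stopped with ice-cold acetonitrile, and the M+2/2 ion was followed by HPLC-MS/MS.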

A further data set has as its target Albumin (Homo sapiens, UniProt P02768). Briefly: Binding affinity to human serum albumin. In kind it is ADME. The settings on record: for fraction unbound: human, human serum albumin, read-out: PB (converted).
Data set [3] deals with Tyrosine-protein kinase Fyn (Homo sapiens) (UniProt P06241). Briefly: Effect on GFP-fused Fyn (unknown origin) transfected in human AD293 cells assessed as induction of Fyn mislocalization at 5 uM by laser confocal microscopic analysis. In kind it is cell-based.
Data set [4] is described as follows: […] at 25 mg/kg, ip measured up to 6 hrs by LC-MS/MS analysis. In kind it is ADME, organism-based. The settings on record: NSG, mouse, plasma.
Data set [5] is described as follows: Permeability of the compound. It counts as ADME. The method, boiled down:
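Parallel artificial membrane assay, expressed as percentage of compound passing through the membrane. Mean±SEM of at least two independent experiments in duplicate.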

A short description of data set [6]: Drug level in NSG mouse plasma xenografted with human HL60 cells at 25 mg/kg, ip administered 5 days a week followed by 2 days interval for 15 days measured 2 hrs post-last dose by LC-MS/MS analysis. It counts as ADME, organism-based.
Data set [7] can be described thus: Drug level in NSG mouse plasma at 25 mg/kg, ip measured after 1 hr by LC-MS/MS analysis. It counts as ADME, organism-based. In outline: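 8-week female mice received a single 25 mg/kg ip dose. Blood was taken by cardiac puncture at set time points (n=3 per point), clotted 30 min at rt and centrifuged. Serum was extracted with cold acetonitrile, filtered, and analysed by LC-MS/MS on a C18 column using positive ESI and MRM transition 423.50 > 289.05.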

The species entered for data set [8] is Homo sapiens. The experiment in a line: Inhibition of GGTase in human PC3 cells assessed as reduction in Rap1A geranylgeranylation at 1 uM measured after 24 hrs by Western blot analysis. In kind it is cell-based.
Data set [9] concerns the target T1, Protein farnesyltransferase (Homo sapiens). The settings on record: 1 uM.
For data set [10], the system named is PC-3. Briefly: Induction of apoptosis in human PC3 cells assessed as increase in cleaved PARP expression at 25 uM measured after 24 hrs by Western blot analysis. It counts as functional, cell-based.
The target in data set [11] is Protein-S-isoprenylcysteine O-methyltransferase (Homo sapiens) (UniProt O60725). Briefly: Inhibition of ICMT in human AD293 cells transfected GFP-fused H-Ras assessed as induction of H-Ras mislocalization at 5 uM by laser scanning confocal microscopic analysis. In kind it is cell-based. In outline:
(§1)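 AD-293 cells were transiently transfected with GFP fusion plasmids of H-Ras, K-Ras4A, K-Ras4B or N-Ras. They were treated overnight with 5 μM compound or DMSO, then imaged live by laser scanning confocal microscopy. Three independent transfections were performed in triplicate.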

Data set [12] has the same target. Briefly: Inhibition of ICMT in human AD293 cells transfected GFP-fused K-Ras4B assessed as induction of K-Ras4B mislocalization at 5 uM by laser scanning confocal microscopic analysis. It counts as cell-based. The method, boiled down: as §1
The test system of data set [13] is PC-3. The experiment in a line: Induction of apoptosis in human PC3 cells assessed as increase in caspase 3 activity at 25 uM. It counts as functional, cell-based.
The subject of a further data set is MIA PaCa-2. Briefly: Induction of apoptosis in human MIAPaCa2 cells assessed as increase in sub-G0/G1 population at 50 uM measured after 24 hrs by propidium iodide staining based flow cytometry. It counts as functional, cell-based. On the technique in general: Flow cytometry measures light scatter and fluorescence of single cells or particles in a stream.
In data set [14] the target is Protein-S-isoprenylcysteine O-methyltransferase (Homo sapiens) (UniProt O60725). Briefly: Inhibition of ICMT in human AD293 cells transfected GFP-fused K-Ras4A assessed as induction of K-Ras4A mislocalization at 5 uM by laser scanning confocal microscopic analysis. It counts as cell-based. The method, boiled down: as §1
The next data set relates to Capan-2. Briefly: Induction of apoptosis in human Capan2 cells assessed as increase in sub-G0/G1 population at 50 uM measured after 24 hrs by propidium iodide staining based flow cytometry. It counts as functional, cell-based.
The test system of data set [15] is PC-3. Briefly: Induction of autophagy in human PC3 cells assessed as increase in LC3 expression at 25 uM measured after 24 hrs by Western blot analysis. In kind it is functional, cell-based.
Data set [16] addresses Protein-S-isoprenylcysteine O-methyltransferase (Homo sapiens) (UniProt O60725). The experiment in a line: Inhibition of ICMT in human AD293 cells transfected GFP-fused N-Ras assessed as induction of N-Ras mislocalization at 5 uM by laser scanning confocal microscopic analysis. In kind it is cell-based. The method, boiled down:
as §1

Another data set concerns PANC-1. The experiment in a line: Induction of apoptosis in human PANC1 cells assessed as increase in sub-G0/G1 population at 50 uM measured after 24 hrs by propidium iodide staining based flow cytometry. It counts as functional, cell-based.
The next data set relates to PK9. Briefly: Induction of apoptosis in human PK9 cells assessed as increase in sub-G0/G1 population at 50 uM measured after 24 hrs by propidium iodide staining based flow cytometry. In kind it is functional, cell-based.
For another data set, the system named is HuP-T4. The experiment in a line: Induction of apoptosis in human HUPT4 cells assessed as increase in sub-G0/G1 population at 50 uM measured after 24 hrs by propidium iodide staining based flow cytometry. It counts as functional, cell-based.
Data set [17] deals with Protein-S-isoprenylcysteine O-methyltransferase (Homo sapiens) (UniProt O60725). The experiment in a line: Inhibition of ICMT in human PC3 cells assessed as induction of mislocalization of endogenous Ras at 5 uM preincubated for 48 hrs followed by compound washout and subsequent compound addition measured after 72 hrs by Hoechst 33258 staining-based confocal microscopic analysis. In kind it is cell-based. The method, boiled down: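 PC3 cells were seeded at 2×10^4 on poly-D-lysine coverslips for 24 h in RPMI with 10% FBS. They were treated with compound or DMSO for 120 h, with medium and compound renewed at 48 h. Cells were fixed in 4% PFA, permeabilised with Triton X-100, and stained with anti-Ras and a fluorescent secondary, with Hoechst for nuclei. Imaging used a 60X confocal objective, and membrane Ras signal was quantified.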

Data set [18] shares this target. The experiment in a line: Inhibition of recombinant human ICMT expressed in Sf9 insect cell membranes at 50 uM using biotin-farnesyl-L-cysteine as substrate preincubated for 15 mins followed by substrate addition and measured after 30 mins by scintillation counting analysis relative to control.

Sequence of Albumin (P02768 whole entry, the tested form may be a part): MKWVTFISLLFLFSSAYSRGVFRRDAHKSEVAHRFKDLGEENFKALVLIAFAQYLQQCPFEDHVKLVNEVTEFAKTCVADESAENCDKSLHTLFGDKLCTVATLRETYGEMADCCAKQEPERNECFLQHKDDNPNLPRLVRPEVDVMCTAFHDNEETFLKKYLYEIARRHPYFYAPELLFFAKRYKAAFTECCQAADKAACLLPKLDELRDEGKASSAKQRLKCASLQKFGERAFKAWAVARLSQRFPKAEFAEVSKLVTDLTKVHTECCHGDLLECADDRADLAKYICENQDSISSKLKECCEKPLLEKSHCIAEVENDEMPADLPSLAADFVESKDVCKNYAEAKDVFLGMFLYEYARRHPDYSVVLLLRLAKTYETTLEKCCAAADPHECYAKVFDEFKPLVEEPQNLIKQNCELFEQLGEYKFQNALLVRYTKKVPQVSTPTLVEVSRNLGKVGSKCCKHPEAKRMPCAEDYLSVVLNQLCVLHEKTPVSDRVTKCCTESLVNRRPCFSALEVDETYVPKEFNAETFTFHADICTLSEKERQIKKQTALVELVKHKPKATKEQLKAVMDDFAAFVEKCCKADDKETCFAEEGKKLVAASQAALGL
Sequence of Protein-S-isoprenylcysteine O-methyltransferase (Homo sapiens) (O60725 whole entry, the tested form may be a part): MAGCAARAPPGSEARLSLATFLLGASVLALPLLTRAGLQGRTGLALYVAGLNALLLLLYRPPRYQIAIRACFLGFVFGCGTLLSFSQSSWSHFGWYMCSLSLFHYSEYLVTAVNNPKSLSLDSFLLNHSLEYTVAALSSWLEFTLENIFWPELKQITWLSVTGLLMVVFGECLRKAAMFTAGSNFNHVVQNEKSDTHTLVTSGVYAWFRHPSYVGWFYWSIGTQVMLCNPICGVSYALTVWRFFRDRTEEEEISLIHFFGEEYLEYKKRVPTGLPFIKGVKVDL
Sequence of Tyrosine-protein kinase Fyn (Homo sapiens) (P06241 2-537 limits assumed): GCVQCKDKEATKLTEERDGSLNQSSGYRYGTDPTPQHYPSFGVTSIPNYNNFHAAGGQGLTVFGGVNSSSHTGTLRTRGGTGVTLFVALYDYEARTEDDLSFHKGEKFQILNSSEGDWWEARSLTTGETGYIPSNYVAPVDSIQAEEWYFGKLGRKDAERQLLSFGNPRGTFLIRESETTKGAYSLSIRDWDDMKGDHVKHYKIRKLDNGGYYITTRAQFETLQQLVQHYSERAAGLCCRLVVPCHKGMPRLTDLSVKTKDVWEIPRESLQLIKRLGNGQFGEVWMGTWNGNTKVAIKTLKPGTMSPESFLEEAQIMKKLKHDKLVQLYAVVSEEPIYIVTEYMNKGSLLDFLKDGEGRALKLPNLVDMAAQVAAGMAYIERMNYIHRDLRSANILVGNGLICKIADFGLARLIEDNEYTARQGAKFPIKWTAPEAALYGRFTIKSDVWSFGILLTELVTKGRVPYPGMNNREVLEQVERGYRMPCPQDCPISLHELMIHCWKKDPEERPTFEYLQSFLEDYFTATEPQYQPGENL

In general, inhibition refers to the change of the read-out against control, counted positive when it falls. For the molecule `COC(=O)[C@H](CC(C)C)NC(=O)c1ccc(NC[C@@H](N)CS)cc1-c1cccc2ccccc12`, the inhibition result in data set [1] is “inactive”. In addition, the inhibition result in the data set listed under Homo sapiens [2] is “Active”.

A word on the Kd: it is the constant that tells how readily two partners part at equilibrium. Low readings indicate tighter binding, high ones weaker binding. Turning to `CCCCCCCCN(CCC(=O)Nc1ccccc1)CCC(=O)Nc1ccccc1`, the inhibition result in data set [1] was “inactive”. At CAAX prenyl protease 2, the “inhibition (INH)” value is listed as “Not Active”. Besides, at Albumin, binding was put at a Kd of 28 µM and the fraction unbound is 0.046. Further, in [3], the result was inactive. In addition, the concentration at 6 h in [4] was found to be 480 nM. In addition, in [5], the permeability came out at 68%. For the same molecule, the concentration at 2 h in data set [6] came out at 736 nM. In data set [7], this molecule yielded a concentration at 1 h of 1700 nM.

`NC(=O)N1CCC(CC(=O)N2CCC([C@H]3c4ncc(Br)cc4CCc4cc(Cl)cc(Br)c43)CC2)CC1`: the inhibition result in the data set filed under Homo sapiens [8] is “inactive”. Besides, the inhibition entry in [9] is “Active”.

Consider `CCCCCCCCn1cc(CC(N)=O)c2cc(-c3cccc(C)c3)ccc21`, for which the outcome in the data set with PC-3 [10], with PC-3 [13], in the data set on MIA PaCa-2, in the data set on Capan-2, with PC-3 [15] and in the data set with PANC-1 was Active. Further, the result in the data set with PK9 and in the data set with HuP-T4 was Active. Further, the inhibition entry in data set [11], in data set [12], in data set [14], in data set [16] and in data set [17] was “Active” each time. The result in data set [3] was inactive.

Take `CCCCCCCCN(CCC(=O)Nc1ccccc1)CCC(=O)Nc1ccc(F)cc1`: on Albumin, the dissociation constant (Kd) turned out to be 7.8 µM and the fraction unbound was 0.013. The permeability in data set [5] stood at 54%.

As for `CCCCCCCCN(CCC(=O)Nc1ccccc1)CCC(=O)NC1CCCCC1`, at Albumin, the Kd worked out at 3 µM and the fraction unbound was 0.005. The permeability in data set [5] is on record as 50%.

Regarding `CCCCCCCCN(CCS(=O)(=O)Nc1ccccc1)CCS(=O)(=O)Nc1ccccc1`, the inhibition in data set [18] turned out to be 34%.

Consider `CCOCCOCCN(CCC(=O)Nc1ccccc1)CCC(=O)Nc1ccccc1`, for which the inhibition in data set [18] turned out to be 15%.

Consider `CCCCCCCCN(CCC(=O)Nc1ccccc1)CCS(=O)(=O)N(C)c1ccccc1`, for which the inhibition in data set [18] came to 10%.

For the molecule `CCCCCCCCN(CCS(=O)(=O)N(C)c1ccccc1)CCS(=O)(=O)N(C)c1ccccc1`, the inhibition in data set [18] came to 12%.

As for `CCCCCCCCN(CCC(=O)Nc1ccccc1)CCS(=O)(=O)Nc1ccccc1`, the inhibition in [18] stood at 22%.
